Measured values taken from ChEMBL document CHEMBL2321801, “Induction of ABCA1 and ABCG1 expression by the liver X receptor modulator cineole in macrophages” (Bioorg Med Chem Lett, 2013).
Calls of active or inactive are those of the source. The rule behind the calls is not given here.

Key:
HepG2 [1] = test: Reduction in lipid accumulation in human HepG2 cells at 1 microM by Oil Red O staining; assay type: functional, cell-based
[2] = target: T1, Oxysterols receptor LXR-beta (Homo sapiens) (UniProt P55055); test: Induction of recruitment of D22 peptide to LXRbeta (unknown origin) by TR-FRET LXR-alpha co-activator assay
T1 sequence (whole entry): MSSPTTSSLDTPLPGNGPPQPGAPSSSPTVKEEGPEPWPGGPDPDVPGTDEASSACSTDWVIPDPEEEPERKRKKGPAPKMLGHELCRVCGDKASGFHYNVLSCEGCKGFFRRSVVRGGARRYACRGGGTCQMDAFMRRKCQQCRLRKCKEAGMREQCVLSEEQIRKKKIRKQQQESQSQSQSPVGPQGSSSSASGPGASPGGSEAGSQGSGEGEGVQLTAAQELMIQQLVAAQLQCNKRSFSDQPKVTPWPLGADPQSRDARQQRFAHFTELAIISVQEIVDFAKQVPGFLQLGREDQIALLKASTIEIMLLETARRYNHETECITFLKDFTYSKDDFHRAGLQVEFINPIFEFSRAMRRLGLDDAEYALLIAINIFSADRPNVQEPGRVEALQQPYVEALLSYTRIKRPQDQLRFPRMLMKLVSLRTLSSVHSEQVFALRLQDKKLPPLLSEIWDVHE

[3] = target: T2, Oxysterols receptor LXR-alpha (Homo sapiens) (UniProt Q13133); test: Induction of recruitment of Trap220 peptide to LXRalpha (unknown origin) by TR-FRET LXR-alpha co-activator assay
T2 sequence (whole entry): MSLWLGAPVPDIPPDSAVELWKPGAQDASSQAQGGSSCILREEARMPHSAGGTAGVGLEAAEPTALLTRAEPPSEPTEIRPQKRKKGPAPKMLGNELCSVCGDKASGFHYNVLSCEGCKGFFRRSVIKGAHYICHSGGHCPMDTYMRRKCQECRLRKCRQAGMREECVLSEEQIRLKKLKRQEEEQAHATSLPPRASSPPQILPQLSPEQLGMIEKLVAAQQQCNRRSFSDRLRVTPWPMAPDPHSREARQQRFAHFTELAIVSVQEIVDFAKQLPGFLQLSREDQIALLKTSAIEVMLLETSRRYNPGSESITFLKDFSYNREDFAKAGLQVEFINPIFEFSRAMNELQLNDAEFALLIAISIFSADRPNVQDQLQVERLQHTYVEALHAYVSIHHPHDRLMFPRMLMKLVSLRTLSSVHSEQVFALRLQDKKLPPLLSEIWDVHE
How it was run: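 Cell-free LanthaScreen TR-FRET LXR-α co-activator recruitment assay, run per kit instructions, with T0901317 as reference agonist.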

[4] = target: T3, Oxysterols receptor LXR-beta (Homo sapiens, UniProt P55055); test: Binding affinity to LXRbeta (unknown origin)
T3 sequence (P55055 whole entry): T1 sequence (whole entry)

[5] = target: T4, Oxysterols receptor LXR-alpha (Homo sapiens, UniProt Q13133); test: Binding affinity to LXRalpha (unknown origin)
T4 sequence (Q13133 whole entry): T2 sequence (whole entry)

[6] = target: Oxysterols receptor LXR-beta (Homo sapiens) (UniProt P55055); test: Agonist activity at LXRbeta (unknown origin) transfected in human CHO-K1 cells assessed as induction of transactivation at 200 microM by luciferase reporter gene transactivation assay relative to control
HepG2 [7] = test: Downregulation of SCD-1 mRNA expression in human HepG2 cells at 50 to 100 microM by qPCR; assay type: functional
How it was run: (§1)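 Cells were preincubated 24 h in DMEM, then exposed 24 h to 50 or 100 µM (final) at 37 °C in 5% CO2. Vehicle was 1% DMSO, and each treatment was run at least in triplicate. Total RNA was extracted and transcripts were measured by qPCR relative to vehicle control, mean ± SE, n = 3.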

HepG2 [8] = test: Reduction in lipid accumulation in human HepG2 cells at 100 microM by Oil Red O staining; assay type: functional, cell-based
RAW264.7 [9] = test: Induction of cholesterol efflux in mouse RAW264.7 cells assessed as reduction in cellular cholesterol level at 100 microM in presence of higher cholesterol relative to control; assay type: functional; set-up: scale not given: the % may be the effect or the level left
RAW264.7 [10] = test: Induction of LXR-responsive genes in mouse RAW264.7 cells assessed as increase in ABCA1 protein expression measured at 100 microM by immunoblotting; assay type: functional, cell-based
How it was run: (§2)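 Cells were preincubated 24 h in DMEM, then treated 24 h with 50 or 100 µM alongside a 1% DMSO vehicle. They were lysed in ice-cold Tris-HCl pH 7.4/EDTA/NaCl/0.5% Triton X-100 buffer with protease inhibitors. 30 µg protein was run on 10% SDS-PAGE and transferred to nitrocellulose. Blots were probed with target antibodies, with α-tubulin as reference, n = 3.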

RAW264.7 [11] = test: Induction of LXR-responsive genes in mouse RAW264.7 cells assessed as increase in Abca1 mRNA expression measured at 50 to 100 microM by qPCR
RAW264.7 [12] = test: Induction of cholesterol efflux genes in mouse RAW264.7 cells assessed as increase in LXRbeta protein expression measured at 100 microM by immunoblotting; assay type: functional, cell-based; how it was run: as §2
HepG2 [13] = test: Reduction in lipid accumulation in human HepG2 cells at 50 microM by Oil Red O staining; assay type: functional, cell-based
HepG2 [14] = test: Downregulation of FAS mRNA expression in human HepG2 cells at 50 to 100 microM by qPCR; assay type: functional; how it was run: as §1
RAW264.7 [15] = test: Induction of cholesterol efflux genes in mouse RAW264.7 cells assessed as increase in LXRbeta mRNA expression measured by qPCR; assay type: functional, cell-based; how it was run: as §1
HepG2 [16] = test: Downregulation of FAS protein expression in human HepG2 cells at 50 to 100 microM by immunoblotting; assay type: functional; how it was run: as §2
RAW264.7 [17] = test: Induction of cholesterol efflux genes in mouse RAW264.7 cells assessed as increase in LXRalpha protein expression measured at 100 microM by immunoblotting; assay type: functional, cell-based; how it was run: as §2
HepG2 [18] = test: Downregulation of SREBP-1c mRNA expression in human HepG2 cells at 50 to 100 microM by qPCR; assay type: functional; how it was run: as §1
RAW264.7 [19] = test: Induction of LXR-responsive genes in mouse RAW264.7 cells assessed as increase in Abca1 mRNA expression measured at 50 to 100 microM by qPCR; assay type: functional, cell-based; how it was run: as §1
HepG2 [20] = test: Downregulation of LXRalpha mRNA expression in human HepG2 cells at 50 to 100 microM by qPCR; assay type: functional; how it was run: as §1
RAW264.7 [21] = test: Induction of cholesterol efflux genes in mouse RAW264.7 cells assessed as increase in LXRalpha mRNA expression measured at 50 to 100 microM by qPCR; assay type: functional; how it was run: as §1
RAW264.7 [22] = test: Induction of cholesterol efflux in mouse RAW264.7 cells assessed as reduction in cellular cholesterol level at 100 microM relative to control; assay type: functional; set-up: scale not given: the % may be the effect or the level left
[23] = target: Oxysterols receptor LXR-beta (Homo sapiens) (UniProt P55055); test: Agonist activity at LXRbeta (unknown origin) transfected in human CHO-K1 cells assessed as induction of transactivation at 50 microM by luciferase reporter gene transactivation assay relative to control
HepG2 [24] = test: Downregulation of SREBP-1c protein expression in human HepG2 cells at 50 to 100 microM by immunoblotting; assay type: functional; how it was run: as §2
[25] = target: T2, Oxysterols receptor LXR-alpha (Homo sapiens); test: Agonist activity at LXRalpha (unknown origin) transfected in human CHO-K1 cells assessed as induction of transactivation at 50 to 200 microM by luciferase reporter gene transactivation assay relative to control; assay type: cell-based
How it was run: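 CHO-K1 cells in DMEM/F12 with 10% heat-inactivated FBS and 1% penicillin/streptomycin, co-transfected with pGL4.35 GAL4-UAS luciferase reporter, pSV-β-galactosidase and a human LXRα plasmid (pFN26A). After 24 h, cells were treated 24 h with 50, 100 or 200 µM. Firefly luciferase was normalized to β-galactosidase in the same lysate and expressed vs control, mean ± SE, n = 3.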

[26] = target: Oxysterols receptor LXR-beta (Homo sapiens) (UniProt P55055); test: Agonist activity at LXRbeta (unknown origin) transfected in human CHO-K1 cells assessed as induction of transactivation by luciferase reporter gene transactivation assay relative to control
HepG2 [27] = test: Downregulation of LXRalpha protein expression in human HepG2 cells at 50 to 100 microM by immunoblotting; assay type: functional; how it was run: as §2
RAW264.7 [28] = test: Induction of cholesterol efflux genes in mouse RAW264.7 cells assessed as increase in LXRbeta mRNA expression measured at 50 microM by qPCR; assay type: functional; how it was run: as §1
[29] = target: Oxysterols receptor LXR-beta (Homo sapiens) (UniProt P55055); test: Agonist activity at LXRbeta (unknown origin) transfected in human CHO-K1 cells assessed as induction of transactivation at 100 microM by luciferase reporter gene transactivation assay relative to control
RAW264.7 [30] = test: Induction of cholesterol efflux genes in mouse RAW264.7 cells assessed as increase in LXRbeta mRNA expression measured at 100 microM by qPCR; assay type: functional; how it was run: as §1

SMILES: CCN(c1ccc(C(O)(C(F)(F)F)C(F)(F)F)cc1)S(=O)(=O)c1ccccc1
- Activity (HepG2 [1]): inactive
- Activity [2]: Dose-dependent effect
- Activity [3]: Dose-dependent effect
- EC50 [4]: 0.01 µM
- EC50 [5]: 0.32 µM

SMILES: CC12CCC(CC1)C(C)(C)O2 [EUCALYPTOL]
- fold change (FC) [6]: 2.3
- inhibition (INH) (HepG2 [7]): 30%
- Activity (HepG2 [8]): Active
- Activity (RAW264.7 [9]): 17%
- Activity (RAW264.7 [10]): Active
- Activity [2]: inactive
- Activity (RAW264.7 [11]): Active
- Activity (RAW264.7 [12]): Active
- Activity (HepG2 [13]): Active
- inhibition (INH) (HepG2 [14]): 24%
- Activity [3]: inactive
- Activity (RAW264.7 [15]): Dose-dependent effect
- inhibition (INH) (HepG2 [16]): 50%
- Activity (RAW264.7 [17]): Active
- inhibition (INH) (HepG2 [18]): 25%
- Activity (RAW264.7 [19]): Active
- inhibition (INH) (HepG2 [20]): 10%
- Activity (RAW264.7 [21]): 20%
- Activity (RAW264.7 [22]): 17%
- fold change (FC) [23]: 1.4
- inhibition (INH) (HepG2 [24]): 25%
- Activity [25]: > 75%
- Activity [26]: Dose-dependent effect
- inhibition (INH) (HepG2 [27]): 40%
- Activity (RAW264.7 [28]): 35%
- fold change (FC) [29]: 2
- Activity (RAW264.7 [30]): 50%
